Assay results as given in ChEMBL document CHEMBL1208687, “Synthesis, antibacterial activity evaluation and QSAR studies of novel dispiropyrrolidines” (2010).
≈ marks a conversion by molar mass, not a printed value.

Key:
Format in all cases: functional
[1] = test system: Staphylococcus aureus; test: Antimicrobial activity against Staphylococcus aureus NCIM 5021 after 18 hrs by broth microdilution assay; details: NCIM 5021, 18 h
Procedure, shortened: (§1)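 MIC by broth microdilution in Mueller Hinton broth, final inoculum 5 × 10⁵ CFU/ml. Compounds dissolved in absolute ethanol (10 mg per 1 ml stock), then serially diluted into successive wells. Incubated with organism at 37 °C for 18 h with growth and sterility controls, ethanol blank, and uninoculated dilutions checked for precipitation. Then 0.01% resazurin added, read after 2 h further incubation.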

[2] = test system: Bacillus subtilis; test: Antimicrobial activity against Bacillus subtilis NCIM 2718 after 18 hrs by broth microdilution assay; details: NCIM 2718, 18 h; procedure, shortened: as §1
[3] = test system: Pseudomonas aeruginosa; test: Antimicrobial activity against Pseudomonas aeruginosa NCIM 5029 after 18 hrs by broth microdilution assay; details: NCIM 5029, 18 h; procedure, shortened: as §1

Structure (SMILES) | MIC [1] [µM] | MIC [2] [µM] | MIC [3] [µM]
CN1C(=O)C[C@@]2(C1=O)[C@@H](c1ccccc1O)CN(C)[C@@]21C(=O)Nc2ccccc21 | 639 (≈ 250 µg/mL) | 639 (≈ 250 µg/mL) | 80 (≈ 31.3 µg/mL)
CC1(C)S[C@@H]2[C@H](NC(=O)[C@H](N)c3ccccc3)C(=O)N2[C@H]1C(=O)O [AMPICILLIN] | 84 (≈ 29.4 µg/mL) | 168 (≈ 58.7 µg/mL) | 168 (≈ 58.7 µg/mL)
CN1C(=O)C[C@@]2(C1=O)[C@@H](c1ccc(Cl)cc1)CN(C)[C@@]21C(=O)N(C)c2ccccc21 | 295 (≈ 125 µg/mL) | 590 (≈ 250 µg/mL) | 147 (≈ 62.3 µg/mL)
CN1C(=O)C[C@@]2(C1=O)[C@@H](c1ccccc1O)CN(C)[C@@]21C(=O)N(C)c2ccccc21 | 617 (≈ 250 µg/mL) | 617 (≈ 250 µg/mL) | 77 (≈ 31.2 µg/mL)
CN(C)[C@@H]1C(O)=C(C(N)=O)C(=O)[C@@]2(O)C(O)=C3C(=O)c4c(O)cccc4[C@@](C)(O)[C@H]3C[C@@H]12 [TETRACYCLINE] | 2 (≈ 0.889 µg/mL) | 1 (≈ 0.444 µg/mL) | 4 (≈ 1.78 µg/mL)
COc1ccc([C@H]2CN(C)[C@@]3(C(=O)N(Cc4ccccc4)c4ccccc43)[C@@]23CC(=O)N(C)C3=O)cc1 | 252 (≈ 125 µg/mL) | 504 (≈ 250 µg/mL) | 252 (≈ 125 µg/mL)
COc1ccc([C@H]2CN(C)[C@@]3(C(=O)Nc4ccccc43)[C@@]23CC(=O)N(C)C3=O)cc1 | 617 (≈ 250 µg/mL) | 617 (≈ 250 µg/mL) | 154 (≈ 62.4 µg/mL)
C#CCN1C(=O)[C@]2(c3ccccc31)N(C)C[C@H](c1ccccc1O)[C@]21CC(=O)N(C)C1=O | 291 (≈ 125 µg/mL) | 291 (≈ 125 µg/mL) | 146 (≈ 62.7 µg/mL)
CN1C(=O)C[C@@]2(C1=O)[C@@H](c1ccc(Cl)cc1)CN(C)[C@@]21C(=O)Nc2ccccc21 | 305 (≈ 125 µg/mL) | 610 (≈ 250 µg/mL) | 152 (≈ 62.3 µg/mL)
COc1ccc([C@H]2CN(C)[C@@]3(C(=O)N(C)c4ccccc43)[C@@]23CC(=O)N(C)C3=O)cc1 | 298 (≈ 125 µg/mL) | 596 (≈ 250 µg/mL) | 298 (≈ 125 µg/mL)
Cc1ccc([C@H]2CN(C)[C@@]3(C(=O)Nc4ccccc43)[C@@]23CC(=O)N(C)C3=O)cc1 | 321 (≈ 125 µg/mL) | 642 (≈ 250 µg/mL) | 321 (≈ 125 µg/mL)
